ChEMBL document CHEMBL1671665, “Effect of beta-1,6-glucan inhibitors on the invasion process of Candida albicans: potential mechanism of their in vivo efficacy” (Antimicrob Agents Chemother, 2009)
In brackets after ≈: the same amount, converted by molar mass. Activity calls are given as the source filed them. No cut-off for these calls is given here.

Experiments:
[1] = tested on: Candida albicans; assay: Antifungal activity against Candida albicans ATCC 24433 by microdilution method; type: functional
How it was run: (§1)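 Broth microdilution per NCCLS M27-A2 in MOPS-buffered RPMI with Alamar Blue, incubated at 30°C. Starting inoculum 1 × 10³ to 3 × 10⁴ cells/ml. End point MIC-2: 50% reduction in A570 against drug-free control. Duplicate runs, repeated on another day if they disagreed.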

[2] = tested on: Candida albicans; assay: Antifungal activity against Candida albicans ATCC 90028 by microdilution method; type: functional; how it was run: as §1
[3] = tested on: Nakaseomyces glabratus; assay: Antifungal activity against Candida glabrata ATCC 48435 by microdilution method; type: functional; how it was run: as §1
[4] = tested on: Pichia kudriavzevii; assay: Antifungal activity against Candida krusei ATCC 44507 by microdilution method; type: functional; how it was run: as §1
[5] = tested on: Candida albicans; assay: Antifungal activity against Candida albicans ATCC 24433 in RPMI media by microdilution method; type: functional; how it was run: as §1
[6] = tested on: Candida albicans; assay: Antifungal activity against Candida albicans ATCC 24433 in MEM media by microdilution method; type: functional
How it was run: (§2)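 Broth microdilution per NCCLS at 30°C, inoculum 1 × 10³ to 3 × 10⁴ cells/ml. Medium was MEM, SDB, YNB, Spider or Lee's, all without Alamar Blue. End point MIC-2: 50% drop in OD600 against drug-free control. RPMI run used MOPS-buffered RPMI with Alamar Blue read at 570 nm. Duplicates.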

[7] = tested on: Candida albicans; assay: Antifungal activity against Candida albicans ATCC 24433 in SDB media by microdilution method; type: functional; how it was run: as §2
[8] = tested on: Candida albicans; assay: Antifungal activity against Candida albicans ATCC 24433 in YNB media by microdilution method; type: functional; how it was run: as §2
[9] = tested on: Candida albicans; assay: Antifungal activity against Candida albicans ATCC 24433 in Lee's media by microdilution method; type: functional; how it was run: as §2
[10] = tested on: Candida albicans; assay: Antifungal activity against Candida albicans ATCC 24433 in Spider media by microdilution method; type: functional; how it was run: as §2
[11] = Cmax in Slc::ddY mouse at 10 mg/kg, po tid administered 1 hr post infection for 1 day; type: ADME, organism-based; parameters: dose 10 mg/kg, route oral; conditions: in vivo
[12] = Half life in Slc::ddY mouse at 10 mg/kg, po tid administered 1 hr post infection for 1 day; type: ADME, organism-based; parameters: dose 10 mg/kg, route oral; conditions: in vivo
[13] = tested on: Nakaseomyces glabratus; assay: Antifungal activity against Candida glabrata ATCC 48435 infected in Slc::ddY mouse assessed as survival rate at 3.3 mg/kg, po tid administered 1 hr post infection for 1 day measured on day 14; type: functional
How it was run: (§3)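 Five-week-old female Slc:ddY mice, made neutropenic with cyclophosphamide 200 mg/kg ip 4 days before and 1 day after infection. SDA-grown cells in 0.1% Tween 80 saline were injected into the tail vein: C. albicans 2.6 × 10⁴ cells, C. glabrata 2.4 × 10⁸ cells. Oral dosing at 1, 4 and 7 h post-infection. Controls got 5% glucose with 1% lactic acid. 10 mice/group; mortality followed 14 or 30 days.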

[14] = tested on: Nakaseomyces glabratus; assay: Antifungal activity against Candida glabrata ATCC 48435 infected in Slc::ddY mouse assessed as survival rate at 10 mg/kg, po tid administered 1 hr post infection for 1 day measured on day 14; type: functional; how it was run: as §3
[15] = tested on: Candida albicans; assay: Inhibition of beta-1.6-glucan synthesis in Candida albicans ATCC 90028 assessed as [14C] glucose incorporation after 3 hrs; type: functional, organism-based
How it was run: (§4)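 Exponential cells suspended in RPMI 1640 (A595 about 0.6) with drug and [14C]glucose, 3 h at 30°C with occasional shaking. Cells extracted with 3% NaOH at 80°C for 1 h; mannan precipitated with Fehling's reagent. Insoluble fraction digested overnight with Zymolyase to separate β-1,6-glucan. Percent change in incorporated radioactivity against control.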

[16] = tested on: Nakaseomyces glabratus; assay: Inhibition of beta-1.6-glucan synthesis in Candida glabrata ATCC 48435 assessed as [14C] glucose incorporation after 3 hrs; type: functional, organism-based; how it was run: as §4
[17] = tested on: Pichia kudriavzevii; assay: Inhibition of beta-1.6-glucan synthesis in Candida krusei ATCC 44507 assessed as [14C] glucose incorporation after 3 hrs; type: functional, organism-based; how it was run: as §4
[18] = tested on: Candida albicans; assay: Inhibition of beta-1.6-glucan synthesis in Candida albicans ATCC 90028 assessed as [14C] glucose incorporation at 0.063 ug/ml after 3 hrs; type: functional, organism-based; how it was run: as §4
[19] = tested on: Candida albicans; assay: Antifungal activity against Candida albicans ATCC 90028 assessed as degradation of mannan layer of the cell wall at 1 ug/ml after 6 hrs using fluorescein-conjugated concanavalin A stain by fluorescent microscopy; type: functional, organism-based
How it was run: (§5)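 Budding yeast at 1 × 10³ cells/ml exposed to drug in MOPS-buffered RPMI for 6 h with shaking (legend gives 30°C). Cells fixed in 3% glutaraldehyde/0.1 M phosphate for 2 h. For mannan: stained 30 min with 10 μg/ml fluorescein–concanavalin A, fluorescence microscopy. For TEM: 2% OsO4 postfix, Spurr's resin, uranyl acetate/lead citrate stained sections.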

[20] = tested on: Candida albicans; assay: Antifungal activity against Candida albicans ATCC 90028 assessed as degradation of mannan layer of the cell wall at >0.25 ug/ml after 6 hrs using fluorescein-conjugated concanavalin A stain by fluorescent microscopy; type: functional, organism-based; how it was run: as §5
[21] = tested on: Candida albicans; assay: Antifungal activity against Candida albicans ATCC 90028 assessed as inhibition of adherence of fungal cell to human A549 cells; type: functional, organism-based
How it was run: (§6)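 Yeast pretreated with drug in MOPS-buffered RPMI at 30°C overnight without shaking. 100 or 200 cells in DPBS overlaid on confluent A549 monolayers (DMEM/10% FBS), 45 min at 37°C, 5% CO2. Washed, covered with SDA, colonies counted after 48 h at 30°C. Percent reduction of adherence; triplicate, mean ± SD.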

[22] = tested on: Nakaseomyces glabratus; assay: Antifungal activity against Candida glabrata ATCC 48435 assessed as inhibition of adherence of fungal cell to human A549 cells; type: functional, organism-based; how it was run: as §6
[23] = tested on: Pichia kudriavzevii; assay: Antifungal activity against Candida krusei ATCC 44507 assessed as inhibition of adherence of fungal cell to human A549 cells; type: functional, organism-based; how it was run: as §6
[24] = tested on: Candida albicans; assay: Antifungal activity against Candida albicans ATCC 90028 assessed as inhibition of hyphal elongation at 0.25 ug/ml in Lee's medium using crystal violet stain by light microscopy; type: functional, organism-based
[25] = tested on: Candida albicans; assay: Antifungal activity against Candida albicans ATCC 90028 assessed as inhibition of hyphal elongation at 0.25 ug/ml in HFM-7 medium using crystal violet stain by light microscopy; type: functional, organism-based
[26] = tested on: Candida albicans; assay: Antifungal activity against Candida albicans ATCC 90028 assessed as inhibition of hyphal elongation at 0.25 ug/ml in Spider medium using crystal violet stain by light microscopy; type: functional, organism-based
[27] = tested on: Candida albicans; assay: Antifungal activity against Candida albicans ATCC 90028 infected in reconstituted human vaginal epithelium tissue assessed as inhibition of fungal cell invasion in to the tissue at 0.25 ug/ml using […] and methylene blue stain by light microscopy; type: functional, organism-based
How it was run: (§7)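 RHVE (A431 keratinocytes) infected with 2 × 10⁶ ATCC 90028 cells that had been pretreated with drug. Drug also added to the maintenance medium. After 24 h at 37°C, 5% CO2, tissue fixed in formaldehyde; semithin sections stained with […]/methylene blue and examined by light microscopy.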

[28] = tested on: Candida albicans; assay: Antifungal activity against Candida albicans ATCC 90028 infected in reconstituted human vaginal epithelium tissue assessed as inhibition of fungal cell invasion in to the tissue at 1 ug/ml using […] and methylene blue stain by light microscopy; type: functional, organism-based; how it was run: as §7
[29] = tested on: Saccharomyces cerevisiae; assay: Antifungal activity against Saccharomyces cerevisiae AY-10c expressing ScKRE6 gene by microdilution method; type: functional
[30] = tested on: Saccharomyces cerevisiae; assay: Antifungal activity against Saccharomyces cerevisiae CY-1a expressing ScKRE6 gene by microdilution method; type: functional
[31] = tested on: Saccharomyces cerevisiae; assay: Antifungal activity against Saccharomyces cerevisiae CY-3a expressing ScKRE6-CaSKN2 gene by microdilution method; type: functional
[32] = tested on: Saccharomyces cerevisiae; assay: Antifungal activity against Saccharomyces cerevisiae CY-4a expressing ScKRE6-CaKRE6 gene by microdilution method; type: functional
[33] = tested on: Saccharomyces cerevisiae; assay: Antifungal activity against Saccharomyces cerevisiae CY-5a expressing ScKRE6-CaSKN1 gene by microdilution method; type: functional
[34] = tested on: Candida albicans; assay: Antifungal activity against Candida albicans ATCC 90028 infected in Slc::ddY mouse assessed as survival rate at 10 mg/kg, po tid administered 1 hr post infection for 1 day measured on day 30; conditions: ATCC 90028, po
[35] = tested on: Candida albicans; assay: Antifungal activity against Candida albicans ATCC 90028 assessed as absence of outer layer of the cell wall at 1 ug/ml after 6 hrs by TEM; type: functional, organism-based; how it was run: as §5

## Cc1c(-c2ccccc2)c(N2CC[C@H](N(C)C)C2)n2c(nc3ncccc32)c1C#N
[1]
  MIC: > 32 µg/mL
[2]
  MIC: > 32 µg/mL
[3]
  MIC: 0.125 µg/mL (≈ 0.315 µM)
[4]
  MIC: 0.5 µg/mL (≈ 1.26 µM)
[5]
  MIC: > 16 µg/mL
[6]
  MIC: > 16 µg/mL
[7]
  MIC: 4 µg/mL (≈ 10.1 µM)
[8]
  MIC: 16 µg/mL (≈ 40.4 µM)
[9]
  MIC: 0.125 µg/mL (≈ 0.315 µM)
[10]
  MIC: 0.125 µg/mL (≈ 0.315 µM)
[11]
  Cmax: 710 ng/mL
[12]
  half-life: 4.4 h
[13]
  survival at 3.3 mg/kg: 90%
[14]
  survival at 10 mg/kg: 100%
[15]
  inhibition: Active
[16]
  inhibition: Active
[17]
  inhibition: Active
[18]
  inhibition: Active
[19]
  Activity: Active
[20]
  Activity: Active
[21]
  Activity: Active
[22]
  Activity: Active
[23]
  Activity: Active
[24]
  Activity: Active
[25]
  Activity: Active
[26]
  Activity: Active
[27]
  Activity: Active
[28]
  Activity: Active
[29]
  MIC: 0.25 µg/mL (≈ 0.631 µM)
[30]
  MIC: 0.5 µg/mL (≈ 1.26 µM)
[31]
  MIC: 0.25 µg/mL (≈ 0.631 µM)
[32]
  MIC: 0.25 µg/mL (≈ 0.631 µM)
[33]
  MIC: 0.25 µg/mL (≈ 0.631 µM)
[34]
  survival at 10 mg/kg: 50%

## Cc1c(-c2ccccc2)c(N2CC[C@H](N(C)C)C2)n2c(nc3ccccc32)c1C#N
[1]
  MIC: > 32 µg/mL
[2]
  MIC: > 32 µg/mL
[3]
  MIC: 0.016 µg/mL (≈ 0.0405 µM)
[4]
  MIC: 0.25 µg/mL (≈ 0.632 µM)
[5]
  MIC: > 16 µg/mL
[6]
  MIC: > 16 µg/mL
[7]
  MIC: 2 µg/mL (≈ 5.06 µM)
[8]
  MIC: 16 µg/mL (≈ 40.5 µM)
[9]
  MIC: 0.125 µg/mL (≈ 0.316 µM)
[10]
  MIC: 0.063 µg/mL (≈ 0.159 µM)
[35]
  Activity: Active
[29]
  MIC: 0.125 µg/mL (≈ 0.316 µM)
[30]
  MIC: 0.125 µg/mL (≈ 0.316 µM)
[31]
  MIC: 0.125 µg/mL (≈ 0.316 µM)
[32]
  MIC: 0.125 µg/mL (≈ 0.316 µM)
[33]
  MIC: 0.25 µg/mL (≈ 0.632 µM)

## CCc1c(C)c(C#N)c2nc3ccccc3n2c1NCCN(CC)CC
[1]
  MIC: 8 µg/mL (≈ 22.9 µM)
[2]
  MIC: 16 µg/mL (≈ 45.8 µM)
[3]
  MIC: 1 µg/mL (≈ 2.86 µM)
[4]
  MIC: 16 µg/mL (≈ 45.8 µM)
[29]
  MIC: 8 µg/mL (≈ 22.9 µM)
[30]
  MIC: 8 µg/mL (≈ 22.9 µM)
[31]
  MIC: 8 µg/mL (≈ 22.9 µM)
[32]
  MIC: 16 µg/mL (≈ 45.8 µM)
[33]
  MIC: 16 µg/mL (≈ 45.8 µM)
